Assay results reported in ChEMBL document CHEMBL3580549, “Lignan Glycosides from the Twigs of Chaenomeles sinensis and Their Biological Activities” (J Nat Prod, 2015).

Columns and labels:
SK-OV-3 = experiment: Cytotoxicity against human SKOV3 cells by SRB assay; assay type: functional, cell-based
HCT-15 = experiment: Cytotoxicity against human HCT15 cells by SRB assay; assay type: functional, cell-based
C6 = experiment: Neuroprotective activity in rat C6 cells assessed as stimulation of NGF release at 20 uM after 24 hrs by ELISA relative to control; assay type: functional
Method in brief: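 C6 rat glioma cells were treated with each compound at 20 μM, and NGF secreted into the medium was measured. Stimulation is given as percent of control, and 6-shogaol was the positive control.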

SK-MEL-2 = experiment: Cytotoxicity against human SK-MEL-2 cells by SRB assay; assay type: functional, cell-based
[1] = Cytotoxicity against mouse BV2 cells assessed as cell viability at 20 uM by MTT assay relative to control; assay type: cell-based, BV-2; conditions: read-out: Activity
A549 = experiment: Cytotoxicity against human A549 cells by SRB assay; assay type: functional, cell-based
[2] = Antiinflammatory activity against LPS-stimulated mouse BV2 cells assessed as inhibition of nitric oxide production preincubated for 30 mins followed by LPS stimulation measured after 24 hrs by Griess assay; assay type: functional, cell-based; conditions: BV-2
Method in brief: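 Murine BV2 microglial cells were activated with lipopolysaccharide. NO released into the culture medium was measured, and IC50 was derived from the inhibition of NO production. L-NMMA was the positive control.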

IC50 [2]	SMILES	IC50 (SK-OV-3)	IC50 (HCT-15)	Activity (C6)	IC50 (SK-MEL-2)	viability at 20 µM [1]	IC50 (A549)
–	COc1cc([C@H]2Oc3c(OC)cc(CCCO)cc3[C@@H]2CO[C@@H]2O[C@@H](C)[C@H](O)[C@@H](O)[C@H]2O)cc(OC)c1O	> 10 µM	> 10 µM	151.74%	> 10 µM	98.2%	> 10 µM
–	COc1cc([C@@H]2Oc3c(OC)cc(CCCO)cc3[C@H]2CO[C@@H]2O[C@@H](C)[C@H](O)[C@@H](O)[C@H]2O)cc(OC)c1O	> 10 µM	> 10 µM	106.85%	> 10 µM	104%	> 10 µM
180 µM	COc1cc(C[C@@H]2CO[C@@H](c3ccc(O)c(OC)c3)[C@@H]2CO[C@@H]2O[C@@H](C)[C@H](O)[C@@H](O)[C@H]2O)ccc1O	> 10 µM	> 10 µM	144.31%	> 10 µM	102%	> 10 µM
199 µM	COc1cc(C[C@@H]2CO[C@@H](c3cc(OC)c(O)c(OC)c3)[C@@H]2CO[C@@H]2O[C@@H](C)[C@H](O)[C@@H](O)[C@H]2O)cc(OC)c1O	> 10 µM	> 10 µM	–	> 10 µM	97.1%	> 10 µM
29.8 µM	COc1cc(C[C@H]2CO[C@@H](c3cc(OC)c(O)c(OC)c3)[C@H]2CO[C@@H]2O[C@@H](C)[C@H](O)[C@@H](O)[C@H]2O)cc(OC)c1O	> 10 µM	> 10 µM	124.67%	> 10 µM	113%	> 10 µM
21.3 µM	COc1cc(C[C@H](CO)[C@@H](CO[C@@H]2O[C@@H](C)[C@H](O)[C@@H](O)[C@H]2O)Cc2cc(OC)c(O)c(OC)c2)cc(OC)c1O	> 10 µM	> 10 µM	167.61%	> 10 µM	104%	> 10 µM
–	COc1cc([C@H]2Oc3c(OC)cc(CCCO)cc3[C@@H]2CO[C@@H]2O[C@@H](C)[C@H](O)[C@@H](O)[C@H]2O)ccc1O	> 10 µM	> 10 µM	102.88%	> 10 µM	97.4%	> 10 µM
31.9 µM	COc1cc([C@H]2c3c(cc(OC)c(O)c3OC)C[C@@H](CO)[C@@H]2CO[C@@H]2O[C@@H](C)[C@H](O)[C@@H](O)[C@H]2O)cc(OC)c1O	> 10 µM	> 10 µM	–	> 10 µM	99.1%	> 10 µM
37.7 µM	COc1cc([C@H]2c3c(cc(OC)c(O)c3OC)C[C@@H](CO)[C@@H]2CO[C@@H]2O[C@H](CO)[C@@H](O)[C@H](O)[C@H]2O)cc(OC)c1O	> 10 µM	> 10 µM	–	> 10 µM	99.7%	> 10 µM
–	COc1cc([C@H]2Oc3c(OC)cc(CCCO)cc3[C@@H]2CO[C@@H]2O[C@H](CO)[C@@H](O)[C@H](O)[C@H]2O)ccc1O	> 10 µM	> 10 µM	140.04%	> 10 µM	97.2%	> 10 µM
40.2 µM	COc1cc([C@H]2c3cc(O)c(OC)cc3C[C@@H](CO)[C@@H]2CO[C@@H]2O[C@@H](C)[C@H](O)[C@@H](O)[C@H]2O)ccc1O [AVICULIN]	> 10 µM	> 10 µM	123.06%	> 10 µM	96.1%	> 10 µM
–	CCCCC/C=C/C(=O)CCc1ccc(O)c(OC)c1 [SHOGAOL]	–	–	141.75%	–	–	–
24.8 µM	CNC(=N)NCCC[C@H](N)C(=O)O [TILARGININE]	–	–	–	–	106%	–
